pIC50: −log10 of the molar value. Converted amounts (≈) assume the structure as drawn.
Tests used:
[1] = Apparent permeability across apical to basolateral side in human Caco2 cells assessed as mean drug recovery at 2 uM after 2 hrs by lucifer yellow dye-based LC-MS/MS analysis; details: caco-2, 2 h
[2] = tested on: Mycobacterium tuberculosis; assay: Antibacterial activity against Mycobacterium tuberculosis H37Rv after 5 days under normoxic condition by resazurin dye-based fluorescence assay; type: functional, organism-based; details: for pIC50: Mycobacterium tuberculosis, H37Rv, 120 h
In short: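 H37Rv grown in 7H9/ADC/glycerol/Tyloxapol to mid-exponential phase, diluted to OD600 0.001 (~2 x 10^4 CFU/mL) in 7H9S with serially diluted compound. Incubated 5 days at 37 °C, then resazurin and Tween-80 added. Fluorescence (ex 530/em 590 nm) read after 24 h, normalised to no-drug and no-bacteria wells.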

Giardia intestinalis = assay: Antiparasitic activity against Giardia lamblia WB trophozoites after 24 to 48 hrs by CellTiter-Glo luminescent cell viability assay; details: Giardia duodenalis; for IC50: read-out: pIC50 (converted)
physchem [3] = details: PBS, pH 7.4
physchem [4] = details: water
[5] = tested on: Mycobacterium tuberculosis; assay: Antibacterial activity against non-replicating Mycobacterium tuberculosis H37Rv after 5 days under hypoxic condition by resazurin dye-based fluorescence assay; type: functional; details: 120 h
In short: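 Same H37Rv inoculum (OD600 0.001, ~2 x 10^4 CFU/mL) in 7H9S with serially diluted compound. Plates held 5 days at 0.1% oxygen, then resazurin plus Tween-80 added.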

[6] = tested on: Trypanosoma brucei brucei; assay: Antiparasitic activity against bloodstream form of Trypanosoma brucei brucei strain 427 after 48 hrs by resazurin dye-based assay; type: functional, organism-based; details: strain 427, 48 h; for pIC50: read-out: IC50; for IC50: read-out: pIC50 (converted)
Entamoeba histolytica = assay: Antiparasitic activity against Entamoeba histolytica HM-1:IMSS trophozoites after 24 to 48 hrs by CellTiter-Glo luminescent cell viability assay; type: functional, organism-based; details: for pIC50: read-out: IC50; for IC50: read-out: pIC50 (converted)
In short: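 Axenic trophozoites were kept in TYI-S-33 with penicillin (100 U/mL) and streptomycin (100 µg/mL) and harvested in log phase. 5000 parasites per well were exposed to a final 8-point two-fold series of 0.39–50 µM, from 10 mM DMSO stocks. Plates were incubated 24–48 h at 37 °C under anaerobic conditions. ATP luminescence viability was read in triplicate. Percent inhibition is given at the highest concentration tested.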

Clostridioides difficile = assay: Antibacterial activity against Clostridium difficile 630 ATCC BAA-1382 by broth microdilution assay; type: functional
In short: (§1)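 Broth microdilution run essentially per an earlier report. MIC taken as the lowest concentration with no visible growth. Replicates typically agreed within one 2-fold dilution. The median MIC is reported, with a range where the median fell between two tested concentrations.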

[7] = tested on: Mycobacterium tuberculosis; assay: Antibacterial activity against Mycobacterium tuberculosis H37Rv assessed as inhibition of bacterial growth at 32 ug/ml after 5 days under normoxic condition by resazurin dye-based fluorescence assay relative to control; type: functional; details: 120 h, read-out: GI
[8] = Metabolic stability in CD-1 mouse liver microsomes assessed as parent compound remaining at 3 uM after 2 hrs by LC-MS/MS analysis
[9] = Protein binding in human plasma at 5 uM after 30 mins by LC-MS/MS analysis based ultrafiltration method; details: 0.5 h
[10] = Metabolic stability in human liver microsomes assessed as parent compound remaining at 3 uM after 2 hrs by LC-MS/MS analysis
[11] = Metabolic stability in human plasma assessed as parent compound remaining at 3 uM after 2 hrs by LC-MS/MS analysis
[12] = Metabolic stability in CD-1 mouse plasma assessed as parent compound remaining at 3 uM after 2 hrs by LC-MS/MS analysis
HEK293 = assay: Cytotoxicity against HEK293 cells after 24 hrs by resazurin dye-based fluorescence assay; type: cell-based; details: human, hek293, 24 h
In short: (§2)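 HEK293 (3000/well) and HepG2 (5000/well) were grown 24 h in DMEM with 10% FBS at 37 °C, 5% CO2. Cells were then exposed 24 h to a dilution series up to 100 µM (0.5% DMSO). 5 µM resazurin was added for 2 h, read at ex 560/em 590. 1% Triton X-100 served as lysis control. CC50 was derived from the curves.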

Escherichia coli = assay: Antibacterial activity against Escherichia coli ATCC 25922 by broth microdilution assay; type: functional; in short: as §1
Pseudomonas aeruginosa = assay: Antibacterial activity against Pseudomonas aeruginosa ATCC 27853 by broth microdilution assay; type: functional; in short: as §1
HepG2 = assay: Cytotoxicity against human HepG2 cells after 24 hrs by resazurin dye-based fluorescence assay; type: cell-based; details: hepg2, 24 h; in short: as §2
Klebsiella pneumoniae = assay: Antibacterial activity against Klebsiella pneumoniae 700603 by broth microdilution assay; type: functional; in short: as §1
Cryptococcus neoformans = assay: Antifungal activity against Cryptococcus neoformans H99 ATCC […] broth microdilution assay; type: functional; details: var. grubii H99 ATCC 208821; in short: as §1
[13] = tested on: Trypanosoma brucei brucei; assay: Antiparasitic activity against bloodstream form of Trypanosoma brucei brucei strain 427 assessed as inhibition of parasitic growth at 40 uM after 48 hrs by resazurin dye-based assay relative to control; type: functional; details: strain 427, 48 h, read-out: GI
Acinetobacter baumannii = assay: Antibacterial activity against Acinetobacter baumannii ATCC 19606 by broth microdilution assay; type: functional; details: ATCC 19606 = CIP 70.34 = JCM 6841; in short: as §1
Candida albicans = assay: Antifungal activity against Candida albicans ATCC 90028 by broth microdilution assay; type: functional; in short: as §1
Staphylococcus aureus = assay: Antibacterial activity against methicillin-resistant Staphylococcus aureus ATCC […] by broth microdilution assay; type: functional

| SMILES | MIC [2] | pIC50 (Giardia intestinalis) | IC50 (Giardia intestinalis) | MIC [5] | pIC50 [6] | IC50 [6] | pIC50 (Entamoeba histolytica) | inhibition of growth at 32 µg/mL [7] | CC50 (HEK293) | MIC (Escherichia coli) | MIC (Pseudomonas aeruginosa) | CC50 (HepG2) | MIC (Klebsiella pneumoniae) | MIC (Cryptococcus neoformans) | MIC (Acinetobacter baumannii) | MIC (Candida albicans) | MIC (Staphylococcus aureus) | further results |
| --- | --- | --- | --- | --- | --- | --- | --- | --- | --- | --- | --- | --- | --- | --- | --- | --- | --- | --- |
| CC(C)NCC(O)COc1cccc2ccccc12 (stereo not given) [PROPRANOLOL] |  |  |  |  |  |  |  |  |  |  |  |  |  |  |  |  |  | Drug recovery [1]: 70% |
| O=c1[nH]c(-c2ccccc2)cn2cc([N+](=O)[O-])nc12 | >32 µg/mL | 5.00 | 10 µM | > 32 µg/mL | 6.66 | 0.2 µM | < 4.60 |  |  |  |  |  |  |  |  |  |  | solubility kinetic at 24 h, 200 µM (physchem [3]): 17 µM (≈ 4.36 µg/mL); solubility kinetic at 24 h, 200 µM (physchem [4]): 27 µM (≈ 6.92 µg/mL); IC50 (Entamoeba histolytica): > 25.1 µM |
| O=C(NO)c1nc([N+](=O)[O-])cn1Cc1ccc(OC(F)(F)F)cc1 | >32 µg/mL | 5.12 to 5.57 |  | > 32 µg/mL |  |  | 4.35 to 5.00 | 60 to 75% |  |  |  |  |  |  |  |  |  | MIC (Clostridioides difficile): 16 to 64 µg/mL (≈ 46.2 to 185 µM) |
| Cc1cn2cc([N+](=O)[O-])nc2c(OCc2ccc(OC(F)(F)F)cc2)n1 | >32 µg/mL | 5.13 | 7.94 µM | > 32 µg/mL | < 4.40 | > 39.8 µM | 5.02 |  |  |  |  |  |  |  |  |  |  | Stability [8]: 7.9%; PPB [9]: > 99%; Stability [10]: 69%; Stability [11]: 94%; Stability [12]: > 99%; IC50 (Entamoeba histolytica): 10 µM |
| O=c1[nH]ccn2cc([N+](=O)[O-])nc12 | >32 µg/mL | < 4.60 | > 25.1 µM | > 32 µg/mL |  |  |  |  | > 100 µM | > 32 µg/mL | > 32 µg/mL | > 100 µM | > 32 µg/mL | > 32 µg/mL | > 32 µg/mL | > 32 µg/mL | > 32 µg/mL | inhibition of growth at 40 µM [13]: 97% |
| Cc1ccc(CCn2ccn3cc([N+](=O)[O-])nc3c2=O)cc1 |  | 5.49 | 3.16 µM | > 32 µg/mL | < 4.40 | > 39.8 µM |  | 78% | > 100 µM | > 32 µg/mL | > 32 µg/mL | > 100 µM | > 32 µg/mL | > 32 µg/mL | > 32 µg/mL | > 32 µg/mL | > 32 µg/mL | pIC50 [2]: 5.40 |
| Cc1cn2cc([N+](=O)[O-])nc2c(=O)n1Cc1ccc(OC(F)(F)F)cc1 | >32 µg/mL | 5.24 | 6.31 µM | > 32 µg/mL | 6.39 | 3.98 µM | < 4.30 |  |  |  |  |  |  |  |  |  |  | Stability [8]: > 99%; PPB [9]: 98%; Stability [10]: > 99%; Stability [11]: 92%; Stability [12]: 99%; IC50 (Entamoeba histolytica): > 50.1 µM |
| O=c1c2nc([N+](=O)[O-])cn2ccn1CCc1ccc(OC(F)(F)F)cc1 |  | 5.80 | 1.58 µM | > 32 µg/mL |  |  |  | 70% | > 100 µM | > 32 µg/mL | > 32 µg/mL | > 100 µM | > 32 µg/mL | > 32 µg/mL | > 32 µg/mL | > 32 µg/mL | > 32 µg/mL | pIC50 [2]: 5.10; inhibition of growth at 40 µM [13]: 44% |
| Cc1ccc(Cn2ccn3cc([N+](=O)[O-])nc3c2=O)cc1 |  | 5.47 | 3.16 µM |  |  |  | < 4.30 |  |  | > 32 µg/mL | > 32 µg/mL |  | > 32 µg/mL | > 32 µg/mL | > 32 µg/mL | > 32 µg/mL | > 32 µg/mL | Stability [8]: 96%; MIC (Clostridioides difficile): > 64 µg/mL; Stability [10]: 97%; Stability [11]: > 99%; Stability [12]: > 99% |
| CC(c1ccc(F)cc1)n1ccn2cc([N+](=O)[O-])nc2c1=O (stereo not given) | 0.5 µg/mL (≈ 1.65 µM) | 5.68 | 2 µM | 4 to 6.3 µg/mL (≈ 13.2 to 20.8 µM) |  |  |  |  | > 100 µM | > 32 µg/mL | > 32 µg/mL | > 100 µM | > 32 µg/mL | > 32 µg/mL | > 32 µg/mL | > 32 µg/mL | > 32 µg/mL | inhibition of growth at 40 µM [13]: 94% |
| O=c1c2nc([N+](=O)[O-])cn2ccn1Cc1ccccn1 | >32 µg/mL | 4.85 | 15.8 µM | > 32 µg/mL | 5.01 | 10 µM |  |  | > 100 µM | > 32 µg/mL | > 32 µg/mL | > 100 µM | > 32 µg/mL | > 32 µg/mL | > 32 µg/mL | > 32 µg/mL | > 32 µg/mL | solubility kinetic at 24 h, 200 µM (physchem [3]): 184 µM (≈ 49.9 µg/mL); solubility kinetic at 24 h, 200 µM (physchem [4]): 176 µM (≈ 47.7 µg/mL) |
| O=C(NCc1ccc(OC(F)(F)F)cc1)c1ncc([N+](=O)[O-])[nH]1 | >32 µg/mL | 6.30 to 6.70 |  | > 32 µg/mL |  |  | 5.35 to 5.66 | 60 to 75% |  |  |  |  |  |  |  |  |  | MIC (Clostridioides difficile): 4 to 16 µg/mL (≈ 12.1 to 48.5 µM) |

Reference: ChEMBL document CHEMBL4382237, “Design, Synthesis, and Biological Evaluation of 2-Nitroimidazopyrazin-one/-es with Antitubercular and Antiparasitic Activity” (J Med Chem, 2018)
